Positions count from the first letter of the chain named. Active and inactive are the calls of the source.
Tests used:
A549 [1] = assay: Induction of apoptosis in TNFalpha-stimulated human A549 cells assessed as PARP cleavage at 5 and 10 uM pre-treated for 24 hrs before TNFalpha addition by immunoblotting method; assay type: functional, cell-based
In short: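 A549 or HepG2 cells were treated with compound for 24 h, with or without subsequent TNFα (20 ng/mL) for 30 min. Lysates were immunoblotted for PARP cleavage as the apoptosis marker. One of three to five similar experiments shown.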

A549 [2] = assay: Induction of apoptosis in TNFalpha-stimulated human A549 cells assessed as PARP cleavage at 5 and 10 uM pre-treated for 24 hrs before TNFalpha addition in presence of RXRalpha siRNA by immunoblotting method; assay type: functional, cell-based
In short: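 A549 cells were transfected with RXRα siRNA or control siRNA for 48 h. They were then treated with compound for 24 h, followed by TNFα (20 ng/mL) for 30 min. Lysates were analyzed by Western blot for AKT activation and PARP cleavage.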

MCF7 = assay: Growth inhibition of tRXRalpha stably expressing human MCF7 cells at 2 to 10 uM after 48 hrs by MTT assay; assay type: functional, cell-based
[3] = molecular target: T1, Peroxisome proliferator-activated receptor gamma (Homo sapiens) (UniProt P37231); assay: Antagonist activity against PPARgamma ligand binding domain (unknown origin) expressed in human MCF7 cells assessed as inhibition of ROS-induced receptor transactivation at 10 uM after 18 hrs by luciferase reporter gene based mammalian one-hybrid assay; assay type: cell-based
T1 sequence (whole entry): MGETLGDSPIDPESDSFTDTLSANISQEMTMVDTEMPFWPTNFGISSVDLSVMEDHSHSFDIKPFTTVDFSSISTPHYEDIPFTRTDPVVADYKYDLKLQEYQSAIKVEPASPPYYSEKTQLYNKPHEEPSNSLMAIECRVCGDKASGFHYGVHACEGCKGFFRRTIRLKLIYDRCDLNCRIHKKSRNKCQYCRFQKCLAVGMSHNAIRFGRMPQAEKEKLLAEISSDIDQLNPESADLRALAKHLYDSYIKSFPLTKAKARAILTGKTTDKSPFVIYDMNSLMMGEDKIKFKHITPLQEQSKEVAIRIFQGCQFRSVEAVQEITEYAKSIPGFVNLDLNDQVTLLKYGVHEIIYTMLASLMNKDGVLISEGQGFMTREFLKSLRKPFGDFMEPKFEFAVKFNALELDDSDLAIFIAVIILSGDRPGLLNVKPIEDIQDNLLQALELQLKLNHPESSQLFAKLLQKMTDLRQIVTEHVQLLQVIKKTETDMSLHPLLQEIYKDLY

[4] = tested on: T2, Retinoic acid receptor RXR-alpha (Homo sapiens), P19793 [V298S]; assay: Antagonist activity against RXRalpha V298S mutant (unknown origin) expressed in human HEK293T cells assessed as inhibition of 9-cis-RA-induced receptor transactivation at 1 to 10 uM after 18 hrs by luciferase reporter gene based mammalian one-hybrid assay; assay type: cell-based; settings: HEK-293T
T2 sequence (whole entry): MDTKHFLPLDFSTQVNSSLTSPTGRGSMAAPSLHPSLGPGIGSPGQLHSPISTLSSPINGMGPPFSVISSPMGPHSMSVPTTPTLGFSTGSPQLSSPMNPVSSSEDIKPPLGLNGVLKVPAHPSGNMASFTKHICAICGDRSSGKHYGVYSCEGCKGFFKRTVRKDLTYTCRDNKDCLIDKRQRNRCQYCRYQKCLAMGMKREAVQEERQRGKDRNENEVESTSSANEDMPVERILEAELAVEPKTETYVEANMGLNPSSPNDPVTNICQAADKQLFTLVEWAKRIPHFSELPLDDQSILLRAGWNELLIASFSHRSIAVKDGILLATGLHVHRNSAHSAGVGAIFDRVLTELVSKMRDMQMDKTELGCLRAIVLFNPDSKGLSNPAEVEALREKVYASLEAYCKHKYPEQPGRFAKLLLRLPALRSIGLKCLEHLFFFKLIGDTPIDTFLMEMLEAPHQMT
In short: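 HEK-293T cells co-transfected with pG5-Luc and an RXRα mutant vector (V298S as pBind fusion; A272W, C432W LBP mutants). […] Luciferase read-out. Mean ± SD.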

[5] = molecular target: T3, Retinoic acid receptor RXR-alpha (Homo sapiens) (UniProt P19793); assay: Antagonist activity against RXRalpha in TNFalpha-stimulated human A549 cells assessed as inhibition of AKT phosphorylation at 5 and 10 uM pre-treated for 24 hrs before TNFalpha addition by Western blotting method; assay type: cell-based
T3 sequence (whole entry): T2 sequence (whole entry) with S298V
In short: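 A549 or HepG2 cells were exposed to compound for 24 h, then with or without TNFα (20 ng/mL) for 30 min more. Lysates were immunoblotted for AKT activation. One of three to five similar experiments shown.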

[6] = tested on: T4, Retinoic acid receptor RXR-alpha (Homo sapiens), P19793 [A272W]; assay: Antagonist activity against RXRalpha A272W/F313A mutant (unknown origin) expressed in human HEK293T cells assessed as inhibition of constitutive receptor transactivation at 1 to 10 uM after 18 hrs by luciferase reporter gene based mammalian one-hybrid assay; settings: HEK-293T
T4 sequence (whole entry): T2 sequence (whole entry) with A272W, S298V

Cc1cc(=O)oc2c(/C=N/NC(=O)CSc3nc4ccccc4s3)c(O)ccc12
inactive: Activity (A549 [2]) | inhibition [4]
active: Activity (A549 [1]) | growth inhibition (GI) (MCF7) | inhibition [3] | inhibition [5] | inhibition [6] Dose-dependent effect
